Laboratory results from ChEMBL document CHEMBL4052786, “The hydrolytic susceptibility of prochelator BSIH in aqueous solutions” (Bioorg Med Chem Lett, 2017).
Values belong to the compound of their own block, whether it stands above or below them. Activity calls are given as the source filed them. No cut-off for these calls is given here.

Legend:
[1] = Stability of the compound in phosphate buffered saline at pH 7.4 assessed as compound hydrolysis at 100 uM within 20 mins by UV-Vis spectrophotometric analysis; assay type: physicochemical; conditions: buffer, pH 7.4, 20 min
[2] = Stability of the compound in phosphate buffered saline at pH 7.4 assessed as compound hydrolysis at 100 uM up to 24 hrs by UV-Vis spectrophotometric analysis; assay type: physicochemical; conditions: buffer, pH 7.4, 24 h
How it was run: (§1)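 Compound at 100 μM dissolved in PBS pH 7.4 or in minimal essential medium. UV-Vis spectra of freshly prepared and 24-h aged solutions kept at ambient temperature were compared.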

[3] = Stability of the compound in minimal essential medium assessed as compound hydrolysis at 100 uM at pH 7.4 within 20 mins by UV-Vis spectrophotometric analysis
[4] = Stability of the compound in minimal essential medium assessed as compound hydrolysis at 100 uM at pH 7.4 up to 24 hrs by UV-Vis spectrophotometric analysis; how it was run: as §1
[5] = Drug metabolism in D2O/5% DMSO-d6 assessed as formation of aldehyde proton of salicylaldehyde at 500 uM after 1 hr by 1H-NMR spectroscopic analysis; assay type: physicochemical
[6] = Drug metabolism in D2O/5% DMSO-d6 assessed as formation of hydrazone proton at 500 uM after 1 hr by 1H-NMR spectroscopic analysis; assay type: physicochemical
ARPE-19 [7] = test: Cytoprotective activity against H2O2-induced toxicity in human ARPE19 cells pretreated for 5 hrs followed by H2O2 addition after 19 hrs by CellTiter-blue assay; assay type: functional, cell-based
How it was run: (§2)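 ARPE-19 human retinal pigment epithelial cells pre-incubated 5 h with a range of compound concentrations, then given H2O2 at 200 μM. Viability read 19 h after peroxide addition by CellTiter Blue. Expressed as percent of untreated control (100%).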

ARPE-19 [8] = test: Cytotoxicity against human ARPE19 cells assessed as reduction in cell viability up to 100 uM after 72 hrs by CellTiter-blue assay; assay type: cell-based; conditions: arpe-19, 72 h
How it was run: (§3)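 Inherent toxicity tested on ARPE-19 cells. Compounds at concentrations up to 100 μM for 72 h. Viability read by CellTiter Blue assay.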

[9] = Drug metabolism in phosphate buffered saline at pH 7.4 assessed as equilibrium hydrolysis constant measured at 1 min interval for 20 mins by UV-vis spectrophotometric method; assay type: physicochemical; conditions: buffer, pH 7.4, 20 min
[10] = Stability of the compound in aqueous solvent assessed as parent compound remaining at 100 uM after 24 hrs in presence of H2O2 by 1H-NMR spectrometric method; assay type: physicochemical; conditions: aqueous solvent with H2O2; read-out: Stability
[11] = Drug metabolism in phosphate buffered saline at pH 7.4 assessed as formation of isoniazid by measuring elution time at 100 uM after 24 hrs in presence of H2O2 by LC-MS analysis; assay type: physicochemical; conditions: buffer, pH 7.4, 24 h
[12] = Drug metabolism in phosphate buffered saline at pH 7.4 assessed as formation of salicylaldehyde by measuring retention time at 100 uM after 24 hrs in presence of H2O2 by LC-MS analysis; assay type: physicochemical; conditions: buffer, pH 7.4, 24 h
[13] = Drug metabolism in phosphate buffered saline at pH 7.4 assessed as formation of SIH by measuring elution time at 100 uM after 24 hrs in presence of H2O2 by LC-MS analysis; assay type: physicochemical; conditions: buffer, pH 7.4, 24 h
[14] = Stability of the compound in Britton-Robinson buffer at pH 12 assessed as parent compound remaining at 100 uM by UV-vis spectrometric analysis; assay type: physicochemical; conditions: read-out: Stability
[15] = Stability of the compound in Britton-Robinson buffer at pH 8 assessed as parent compound remaining at 100 uM by UV-vis spectrometric analysis; assay type: physicochemical; conditions: read-out: Stability
[16] = Stability of the compound in Britton-Robinson buffer at pH 10 assessed as parent compound remaining at 100 uM by UV-vis spectrometric analysis; assay type: physicochemical; conditions: read-out: Stability
[17] = Stability of the compound in Britton-Robinson buffer at pH 6 assessed as parent compound remaining at 100 uM by UV-vis spectrometric analysis; assay type: physicochemical; conditions: read-out: Stability
[18] = Stability of the compound in Britton-Robinson buffer at pH 4 assessed as parent compound remaining at 100 uM by UV-vis spectrometric analysis; assay type: physicochemical; conditions: read-out: Stability
[19] = Stability of the compound in Britton-Robinson buffer at pH 2 assessed as parent compound remaining at 100 uM by UV-vis spectrometric analysis; assay type: physicochemical; conditions: read-out: Stability
[20] = Drug metabolism in D2O/5% DMSO-d6 assessed as pinacol dissociation by measuring formation of boronic acid form of BASIH at 500 uM after 1 hr by 1H-NMR spectroscopic analysis; assay type: physicochemical
[21] = Drug metabolism in DMSO-d6 assessed as formation of pinacol boronic ester form of BSIH at 10 mM by 1H-NMR spectroscopic analysis; assay type: physicochemical; conditions: 10000 µM
[22] = Stability of the compound in D2O/5% DMSO-d6 assessed as parent compound remaining at 500 uM after 1 hr by 1H-NMR spectroscopic analysis; assay type: physicochemical; conditions: read-out: Stability
[23] = Drug metabolism in DMSO-d6 assessed as formation of hydrazone proton at 10 mM by 1H-NMR spectroscopic analysis; assay type: physicochemical; conditions: 10000 µM
[24] = Stability of the compound in phosphate buffered saline assessed as parent compound remaining at 100 uM at pH 7.4 after 20 mins by UV-vis spectrophotometric analysis; assay type: physicochemical; conditions: read-out: Stability
[25] = Stability of the compound in phosphate buffered saline assessed as parent compound remaining at 500 uM at pH 7.4 after 20 mins by UV-vis spectrophotometric analysis; assay type: physicochemical; conditions: read-out: Stability
[26] = Stability of the compound in phosphate buffered saline at pH 7.4 assessed as compound hydrolysis at 100 uM after 24 hrs by UV-Vis spectrophotometric analysis; assay type: physicochemical; conditions: buffer, pH 7.4, 24 h; how it was run: as §1
[27] = Stability of the compound in minimal essential medium assessed as compound hydrolysis at 100 uM at pH 7.4 after 24 hrs by UV-Vis spectrophotometric analysis; how it was run: as §1
[28] = Drug metabolism in RPMI media assessed as equilibrium hydrolysis constant at 100 uM; assay type: physicochemical
[29] = Half-life in RPMI media at 100 uM; assay type: physicochemical
[30] = Stability of the compound in aqueous solvent at 500 uM after 24 hrs in presence of H2O2 by 1H-NMR spectroscopic analysis; assay type: physicochemical; conditions: buffer
[31] = Drug level treated with BSIH in DMSO assessed as metabolite formation at 100 uM at pH 7.4 after overnight incubation in presence of H2O2 by UV-vis spectrometric analysis
ARPE-19 [32] = test: Cytotoxicity against human ARPE19 cells assessed as reduction in cell viability at 100 uM after 72 hrs by CellTiter-blue assay relative to control; assay type: cell-based; conditions: arpe-19, 72 h; how it was run: as §3
[33] = Stability of the compound in minimal essential medium assessed as compound hydrolysis at 100 uM within 24 hrs by UV-Vis spectrophotometric analysis
[34] = Drug level treated with BSIH assessed as metabolite formation at 500 uM after 24 hrs in presence of H2O2 by 1H-NMR spectroscopic analysis
ARPE-19 [35] = test: Cytoprotective activity against H2O2-induced toxicity in human ARPE19 cells up to 100 uM pretreated for 5 hrs followed by H2O2 addition after 19 hrs by CellTiter-blue assay; assay type: functional, cell-based; how it was run: as §2

- Stability [1]: Unstable
- Stability [2]: Stable
- Drug metabolism [5]: 9.9 ppm
- Drug metabolism [6]: Metabolite_Notdetected
- K [9]: 1.5 ×10⁻⁵ M
- remaining at 24 h, 100 µM [10]: 25%
- Time [11]: 2 min
- Retention_time [12]: 12 min
- Time [13]: 13 min
- remaining at 100 µM [14]: 50%
- remaining at 100 µM [15]: 65%
- remaining at 100 µM [16]: 67%
- remaining at 100 µM [17]: 36%
- remaining at 100 µM [18]: 26%
- remaining at 100 µM [19]: 9%
- Drug metabolism [20]: 1.03 ppm
- Drug metabolism [21]: 1.34 ppm
- remaining at 1 h, 500 µM [22]: 80%
- Drug metabolism [23]: 8.79 ppm
SMILES: CC1(C)OB(c2ccccc2/C=N/NC(=O)c2ccncc2)OC1(C)C
- Stability [3]: Unstable
- Stability [4]: Stable
- Activity (ARPE-19 [7]): Dose-dependent effect
- Activity (ARPE-19 [8]): Non-Toxic

- Stability [1]: Unstable
- Stability [2]: Stable
- remaining at 20 min, 100 µM [24]: 68%
- remaining at 20 min, 500 µM [25]: 84%
SMILES: O=C(N/N=C/c1ccccc1B(O)O)c1ccncc1

- Stability [26]: Stable
- K [28]: 5 ×10⁻⁴ M
- half-life at 100 µM [29]: 2.7 h
- Stability [30]: Stable
SMILES: O=C(N/N=C/c1ccccc1O)c1ccncc1 [SALINAZID]
- Stability [27]: Unstable
- Activity (ARPE-19 [7]): Dose-dependent effect
- Drug metabolism [31]: Metabolite detected
- Activity (ARPE-19 [32]): 30%
- Stability [33]: Unstable

SMILES: O=Cc1ccccc1B(O)O
- Activity (ARPE-19 [7]): Dose-dependent effect
- Activity (ARPE-19 [8]): Non-Toxic

SMILES: O=Cc1ccccc1O [SALICYLADEHYDE]
- Drug metabolism [34]: Metabolite detected
- Activity (ARPE-19 [7]): Dose-dependent effect
- Activity (ARPE-19 [8]): Non-Toxic

SMILES: NNC(=O)c1ccncc1 [ISONIAZID]
- Drug metabolism [34]: Metabolite detected
- Activity (ARPE-19 [35]): inactive
- Activity (ARPE-19 [8]): Non-Toxic
